What was measured:
[1] = test system: Human immunodeficiency virus 1; assay: Antiviral activity against multidrug-resistant HIV1 C harboring L10I/I15V/K20R/L24I/M36I/M46L/I54V/I62V/L63P/K70Q/V82A/L89M protease-encoding region mutant infected in human PHA-PBMC cells assessed as inhibition of p24 Gag protein production; format: functional, organism-based; settings: Human immunodeficiency virus 1, C
Method in brief: (§1)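 EC50 was determined against each clinical isolate and wild-type HIV-1ERS104pre. Assays were run in duplicate, and values are means (±1 standard deviation) of two or three independent experiments.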

[2] = test system: Human immunodeficiency virus 1; assay: Ratio of EC50 for wild type HIV1 ERS104pre to EC50 for multidrug-resistant HIV1 TM harboring L10I/K14R/R41K/M46L/I54V/L63P/A71V/V82A/L90M/I93L protease-encoding region mutant; format: functional
Method in brief: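 Antiviral EC50 was measured against wild-type HIV-1ERS104pre and against multidrug-resistant isolates. The fold change is the EC50 for each isolate divided by the wild-type EC50. Assays were run in duplicate. Values are means (±1 standard deviation) from two or three independent experiments.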

[3] = test system: Human immunodeficiency virus 1; assay: Ratio of EC50 for wild type HIV1 ERS104pre to EC50 for multidrug-resistant HIV1 C harboring L10I/I15V/K20R/L24I/M36I/M46L/I54V/I62V/L63P/K70Q/V82A/L89M protease-encoding region mutant; format: functional
[4] = test system: Human immunodeficiency virus 1; assay: Antiviral activity against multidrug-resistant HIV1 TM harboring L10I/K14R/R41K/M46L/I54V/L63P/A71V/V82A/L90M/I93L protease-encoding region mutant infected in human PHA-PBMC cells assessed as inhibition of p24 Gag protein production; format: functional, organism-based; settings: Human immunodeficiency virus 1, TM; method in brief: as §1
[5] = test system: Human immunodeficiency virus 1; assay: Antiviral activity against wild type HIV1 ERS104pre infected in human PHA-PBMC cells assessed as inhibition of p24 Gag protein production; format: functional, organism-based; settings: Human immunodeficiency virus 1, ERS104pre; method in brief: as §1
[6] = test system: Human immunodeficiency virus 1; assay: Ratio of EC50 for wild type HIV1 ERS104pre to EC50 for multidrug-resistant HIV1 G harboring L10I/V11I/T12E/I15V/L19I/R41K/M46L/L63P/A71T/V82A/L90M protease-encoding region mutant; format: functional
Protease [7] = target: T1, Protease (Human immunodeficiency virus 1, UniProt Q9YQ12); assay: Inhibition of HIV1 protease
[8] = test system: Human immunodeficiency virus 1; assay: Antiviral activity against HIV1 LAV; format: functional, organism-based; settings: Human immunodeficiency virus 1, LAV
[9] = test system: Human immunodeficiency virus 1; assay: Antiviral activity against HIV1 LAI infected in human MT2 cells by MTT assay; format: functional, organism-based; settings: Human immunodeficiency virus 1, LAI
Method in brief: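 MT-2 human T-lymphoid cells (2 × 10^3) were exposed to 100 TCID50 of HIV-1LAI and cultured in the presence of protease inhibitor. IC50 was determined by MTT assay and reported as the mean of at least two experiments.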

Protease [10] = target: T1, Protease; assay: Inhibition of HIV1 LAI protease by fluorescence assay
[11] = test system: Human immunodeficiency virus 1; assay: Antiviral activity against multidrug-resistant HIV1 G harboring L10I/V11I/T12E/I15V/L19I/R41K/M46L/L63P/A71T/V82A/L90M protease-encoding region mutant infected in human PHA-PBMC cells assessed as inhibition of p24 Gag protein production.; format: functional, organism-based; settings: Human immunodeficiency virus 1, G; method in brief: as §1
[12] = test system: Human immunodeficiency virus 1; assay: Ratio of amprenavir EC50 to compound EC50 for wild type HIV-1 ERS104pre; format: functional

T1 sequence (Q9YQ12 whole entry): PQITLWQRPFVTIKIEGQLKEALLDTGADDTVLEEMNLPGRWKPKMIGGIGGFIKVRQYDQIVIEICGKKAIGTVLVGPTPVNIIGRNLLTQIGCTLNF

With `CC(C)CN(C[C@@H](O)[C@H](Cc1ccccc1)NC(=O)O[C@H]1CCOC1)S(=O)(=O)c1ccc(N)cc1` the EC50 [1] was 325 nM, the “Ratio EC50” value [2] was 16 and the “Ratio EC50” value [3] was 12. The EC50 [4] was 448 nM, the EC50 [5] was 28 nM and the “Ratio EC50” value [6] was 16.

Work on `COc1ccc(S(=O)(=O)N(CC(C)C)C[C@@H](O)[C@H](Cc2ccccc2)NC(=O)O[C@H]2CO[C@H]3O[C@@H]4OCC[C@@H]4[C@H]32)cc1` yielded a Ki (Protease [7]) of 0.0059 nM and an IC50 [8] of 1.8 nM.

Molecule `COc1ccc(S(=O)(=O)N(CC(C)C)C[C@@H](O)[C@H](Cc2ccccc2)NC(=O)O[C@@H]2COC[C@@H]3O[C@H]4OCC[C@H]4[C@@H]32)cc1` has an IC50 [9] of 260 nM and a Ki (Protease [10]) of 3.1 nM.

For `COc1ccc(S(=O)(=O)N(CC(C)C)C[C@@H](O)[C@H](Cc2ccccc2)NC(=O)O[C@H]2CS(=O)(=O)C[C@H]3O[C@@H]4OCC[C@@H]4[C@@H]23)cc1`, the IC50 [9] was over 1000 nM and the Ki (Protease [10]) was 0.6 nM.

Work on `COc1ccc(S(=O)(=O)N(CC(C)C)C[C@@H](O)[C@H](Cc2ccccc2)NC(=O)O[C@@H]2CS(=O)(=O)C[C@@H]3O[C@H]4OCC[C@H]4[C@@H]32)cc1` yielded an IC50 [9] of over 1000 nM and a Ki (Protease [10]) of 10.5 nM.

In the case of `COc1ccc(S(=O)(=O)N(CC(C)C)C[C@@H](O)[C@H](Cc2ccccc2)NC(=O)O[C@H]2CCC[C@H]3O[C@@H]4OCC[C@@H]4[C@@H]23)cc1`, the EC50 [1] is reported as 8 nM, the “Ratio EC50” value [2] is reported as 4 and the IC50 [9] is reported as 1.9 nM. For the same molecule, the “Ratio EC50” value [3] was 2, the EC50 [4] was 16 nM and the EC50 [5] was 3.6 nM. For the same molecule, the EC50 [11] was 12 nM, the Ki (Protease [10]) was 0.01 nM and the “Ratio EC50” value [6] was 3. For the same molecule, the “Ratio EC50” value [12] was 10.

`COc1ccc(S(=O)(=O)N(CC(C)C)C[C@@H](O)[C@H](Cc2ccccc2)NC(=O)O[C@@H]2CCC[C@@H]3O[C@H]4OCC[C@H]4[C@@H]32)cc1` gave an IC50 [9] of 240 nM and a Ki (Protease [10]) of 0.45 nM.

With `COc1ccc(S(=O)(=O)N(CC(C)C)C[C@@H](O)[C@H](Cc2ccccc2)NC(=O)O[C@H]2CC(C)(C)C[C@H]3O[C@@H]4OCC[C@@H]4[C@@H]23)cc1` the Ki (Protease [10]) was 8.8 nM.

Work on `COc1ccc(S(=O)(=O)N(CC(C)C)C[C@@H](O)[C@H](Cc2ccccc2)NC(=O)O[C@@H]2CC(C)(C)C[C@@H]3O[C@H]4OCC[C@H]4[C@@H]32)cc1` yielded a Ki (Protease [10]) of 139 nM.

`COc1ccc(S(=O)(=O)N(CC(C)C)C[C@@H](O)[C@H](Cc2ccccc2)NC(=O)O[C@H]2CCC[C@H]3O[C@@H]4OCCC[C@@H]4[C@@H]23)cc1` was tested, and the IC50 [9] was 48 nM and the Ki (Protease [10]) was 0.41 nM.

In the case of `COc1ccc(S(=O)(=O)N(CC(C)C)C[C@@H](O)[C@H](Cc2ccccc2)NC(=O)O[C@H]2COC[C@H]3O[C@@H]4OCC[C@@H]4[C@@H]23)cc1`, the EC50 [1] is reported as 32.9 nM, the IC50 [9] is reported as 4.5 nM and the “Ratio EC50” value [3] is reported as 4. It also gave an EC50 [5] of 8.3 nM, an EC50 [11] of 79.5 nM and a Ki (Protease [10]) of 0.021 nM. The “Ratio EC50” value [6] was 10.
